The record followed here is ChEMBL document CHEMBL1145959, “Design and synthesis of 8-hydroxy-[1,6]naphthyridines as novel inhibitors of HIV-1 integrase in vitro and in infected cells” (J Med Chem, 2003).

By pIC50 is commonly meant −log10 of the IC50, conventionally taken in molar units. As a reminder, the Cmax is the maximum level reached in the sampled fluid or tissue.

For data set [1], the target named is Human immunodeficiency virus type 1 integrase (Human immunodeficiency virus 1, UniProt Q7ZJM1). Put plainly: Compound was tested for its ability to inhibit the strand transfer of the integration process catalyzed by HIV integrase.
Sequence of Human immunodeficiency virus type 1 integrase (Q7ZJM1 whole entry): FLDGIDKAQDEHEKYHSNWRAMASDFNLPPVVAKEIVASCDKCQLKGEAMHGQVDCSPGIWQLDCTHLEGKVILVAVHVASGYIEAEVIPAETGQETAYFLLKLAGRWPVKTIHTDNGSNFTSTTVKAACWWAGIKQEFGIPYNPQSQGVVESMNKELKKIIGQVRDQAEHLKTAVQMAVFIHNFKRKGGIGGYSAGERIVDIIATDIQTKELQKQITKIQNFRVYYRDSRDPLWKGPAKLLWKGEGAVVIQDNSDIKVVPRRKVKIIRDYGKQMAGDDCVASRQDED
Data set [2] deals with MT4. Put plainly: Cell culture inhibitory concentration which inhibits 95% spread of HIV infection in cell culture, using HIV-1 IIIB variant and MT-4 T-lymphoid cells. In kind it is functional. As to conditions: Homo sapiens, read-out: CIC95.
For data set [3], the system named is MT4. Put plainly: Cytotoxicity of compound was determined on MT-4 cells. In kind it is functional, Homo sapiens. In a few lines:
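MT-4 cultures incubated 4 days with inhibitor. Toxicity scored by visual inspection for cytopathic effects: gross morphological changes, altered growth pattern, and metabolic change seen as lack of change in the medium pH indicator. Cell numbers also checked; cells typically double at least 4 times over the 4 days.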

Data set [4] is described as follows: Peak plasma level of compound (10 mg/kg) administered orally to rats after 60 min was determined. In kind it is ADME, organism-based. Further details: dose 10 mg/kg, route oral. As to conditions: rat, po. In a few lines:
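Rats dosed orally at 10 mg/kg as a 3.0 mg/mL aqueous solution with 1% methylcellulose and 1% DMSO. Plasma concentration followed over time, with Cmax taken as the peak plasma level.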

The structures appear in SMILES notation. pIC50: −log10 of the molar value.

`O=C(c1cccc(Cc2ccccc2)c1)c1oc2cccnc2c1O`: in data set [1], the pIC50 is 6.00. Further, the IC95 with MT4 [2] is more than 50000 nM. In the data set with MT4 [3], the Cytotoxicity came out at 12.5 µM.

For the compound `O=C(c1cc(Cc2ccccc2)ccn1)c1ccc2cccnc2c1O`, in data set [1], the pIC50 is 7.30. Besides, the IC95 with MT4 [2] came out at 2500 nM. The compound further displayed a Cytotoxicity in the data set with MT4 [3] of 2.5 µM.

Turning to `O=C(O)C(=O)CC(=O)c1cccc(Cc2ccccc2)c1`, the negative logarithm of the IC50 (pIC50) in data set [1] was 8.00. The IC95 with MT4 [2] stood at 1110 nM. This compound had a Cytotoxicity in the data set on MT4 [3] of more than 50 µM.

On to `O=c1c2cc(Cc3ccccc3)ccc2oc2ccc(O)c(O)c12`, for which, in data set [1], the pIC50 is 6.22. Besides, the IC95 in the data set with MT4 [2] came to 6000 nM. In the data set with MT4 [3], the Cytotoxicity came out at 3 µM.

As to `O=C(c1cc(Cc2ccccc2)cc(CN2CCCS2(=O)=O)c1)c1ncc2cccnc2c1O`, the highest level in data set [4] (Cmax) was 1170 nM. In addition, the pIC50 in data set [1] was 8.00. In addition, the IC95 with MT4 [2] was determined as 390 nM. Besides, the Cytotoxicity in the data set with MT4 [3] is more than 12.5 µM.

Turning to `O=C(c1cccc(Cc2ccccc2)c1)c1ccc2cccnc2c1O`, the IC95 in the data set on MT4 [2] worked out at 5000 nM. For the same compound, the Cytotoxicity with MT4 [3] came out at 1.25 µM.

For the compound `O=C(c1cccc(Cc2ccccc2)c1)c1ncc2cccnc2c1O`, the pIC50 in data set [1] is 7.40. For the same compound, the IC95 in the data set with MT4 [2] was 6200 nM. The Cytotoxicity with MT4 [3] was found to be 12.5 µM.
